Reference: PubChem BioAssay
The source made the active and inactive calls.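 Rule for the calls, unless noted: active = viability at or below 30% in both replicate assays; inconclusive = viability at or below 30% in just one of the two assays; inactive = the rest.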

Experiments:
[1] = Her2 expression decrease, cell viability multiplex – SKBR3 breast tumor cells, AlphaScreen, ATP viability, primary screen (AID 461;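 active = Her2 level under about 52% in both replicate screens, with viability over 70% of control, limit read from the data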;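 for Her2 level: lower value means less Her2 protein in the cells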;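 for viability: percent of carrier control wells set as 100% viability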); conditions: SKBR3 Her2 protein level, 18-24 h, measured here: SKBR3 viability, ATP luminescence, at 10 µM
[2] = biological target: Receptor tyrosine-protein kinase erbB-2 (Homo sapiens) (UniProt P04626); experiment: as above; conditions: 18-24 h, at 10 µM, stronger effect = lower value
Chain of Receptor tyrosine-protein kinase erbB-2 (Homo sapiens) (P04626 whole entry, looked up): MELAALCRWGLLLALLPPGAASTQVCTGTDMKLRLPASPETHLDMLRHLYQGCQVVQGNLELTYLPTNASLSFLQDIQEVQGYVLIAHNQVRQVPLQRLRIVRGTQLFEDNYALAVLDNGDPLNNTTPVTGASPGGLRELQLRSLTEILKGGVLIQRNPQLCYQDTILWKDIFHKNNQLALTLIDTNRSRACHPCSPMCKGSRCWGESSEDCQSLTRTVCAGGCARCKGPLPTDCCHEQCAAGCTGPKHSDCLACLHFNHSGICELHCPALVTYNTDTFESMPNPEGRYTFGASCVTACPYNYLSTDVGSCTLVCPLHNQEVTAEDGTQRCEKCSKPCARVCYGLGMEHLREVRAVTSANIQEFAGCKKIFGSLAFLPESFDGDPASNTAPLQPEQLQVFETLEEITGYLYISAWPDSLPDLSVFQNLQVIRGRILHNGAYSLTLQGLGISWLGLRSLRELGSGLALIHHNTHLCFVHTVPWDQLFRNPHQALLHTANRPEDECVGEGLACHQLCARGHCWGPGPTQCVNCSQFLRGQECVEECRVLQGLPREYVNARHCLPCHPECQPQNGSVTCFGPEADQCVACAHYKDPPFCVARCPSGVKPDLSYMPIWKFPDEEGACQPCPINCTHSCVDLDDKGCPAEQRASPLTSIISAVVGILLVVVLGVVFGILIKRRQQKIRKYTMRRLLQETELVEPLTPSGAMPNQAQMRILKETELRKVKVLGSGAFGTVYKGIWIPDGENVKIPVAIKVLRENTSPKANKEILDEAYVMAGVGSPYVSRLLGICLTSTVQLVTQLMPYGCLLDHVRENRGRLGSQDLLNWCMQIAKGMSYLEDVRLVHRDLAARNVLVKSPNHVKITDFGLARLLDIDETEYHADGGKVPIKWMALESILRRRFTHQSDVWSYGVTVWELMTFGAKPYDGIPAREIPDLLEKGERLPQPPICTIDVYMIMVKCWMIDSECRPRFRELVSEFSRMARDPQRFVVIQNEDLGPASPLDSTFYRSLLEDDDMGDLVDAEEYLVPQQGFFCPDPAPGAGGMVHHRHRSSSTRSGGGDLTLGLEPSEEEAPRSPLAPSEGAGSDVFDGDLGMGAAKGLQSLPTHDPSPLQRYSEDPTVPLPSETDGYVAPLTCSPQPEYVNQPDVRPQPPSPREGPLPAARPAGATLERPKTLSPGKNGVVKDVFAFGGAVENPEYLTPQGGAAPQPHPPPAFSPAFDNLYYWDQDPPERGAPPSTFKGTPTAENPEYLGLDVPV

[3] = reduced viability of SK-BR-3 breast cancer cells – cell-based, 24 h, human, pilot screen (AID 572;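 active = viability at or below 10% of carrier control in both of two separate runs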;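 note: compound exposure lasted between 18 and 24 h rather than exactly 24 h; 100% = carrier-treated control wells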); conditions: SK-BR-3 viability, CellTiter-Glo luminescence, at 10 µM, stronger effect = lower value
[4] = HUVEC growth inhibition – cell-based, human, primary screen (AID 575); conditions: HUVEC proliferation, CellTiter-Glo luminescence, 72 h; at 10 µM; stronger effect = lower value;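 note: 100% = median of untreated cell wells with 0.1% DMSO on each plate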
Procedure, shortened: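 Material: primary human umbilical vein endothelial cells / Schedule: 72 h exposure, 37 °C, 5% CO2, 30 min RT equilibration / Signal: ATP-based CellTiter-Glo luminescent read / Read-out basis: percent of median DMSO-control luminescence / Control set: 32 DMSO-only cell-control wells (high), 32 MePR drug-control wells (low) per plate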

[5] = H69AR cell proliferation blockers – human, duplicate replicates, primary screen (AID 580;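 active = viability at or under a set limit in both replicates, limit being median viability minus 3 SD, cut at about 48% in these data, passing the limit was not always enough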;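 note: 100% = mean luminescence of untreated wells and 0% = no signal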); conditions: H69AR lung tumor cells viability, ATP luminescence, 72 h; at 10 µM; stronger effect = lower value
[6] = MRP1 drug-resistance reversers in H69AR cells – cell-based, doxorubicin co-treatment, pilot screen (AID 601;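 active = viability loss from added drug above about 55%, and viability with drug at most 40%, in both replicates, limit read from the data, passing the limit was not always enough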); conditions: CellTiter-Glo, 72 h, at 10 µM; for differential viability (reversal): stronger effect = higher value
[7] = yeast transport mutant growth inhibition pilot in 384-well plates, post-Golgi transport modulator project (AID 636; in the data active = inhibition above about 31%); conditions: absorbance 615 nm, about 18 h, stronger effect = higher value
[8] = growth suppression of yeast trafficking mutant, preliminary HTS, modulators of trafficking downstream of Golgi apparatus project, 1536-format plate, OD 615 nm (AID 637; in the data active = inhibition above about 30%); conditions: yeast transport mutant growth, absorbance 615 nm, 18 h; stronger effect = higher value
[9] = H69AR cells + 2 uM doxorubicin, measured here: viability with 2 uM doxorubicin, stronger effect = lower value
[10] = H69AR cells, compound alone cytotoxicity

Row | Structure (SMILES) | viability [1] [%] | Her2 level [2] | viability [3] | viability [4] | viability [5] | differential viability (reversal) ([6]; H69AR cells + 2 uM doxorubicin) | viability [6, 9] [%] | viability [6, 10] [%] | inhibition [7] | inhibition [8]
1 | COCCn1nnnc1C(c1cccs1)N1CCN(c2cc(C)ccc2C)CC1 (stereo not given) | 107 | 84.5% (inactive) | 107% (inactive) | 84.8% (inactive) | 92.5% (inactive) | 2.44% (inactive) | 90.1 | 92.5 | 1.3% (inactive) | 1.27% (inactive)
2 | O=C(O)C1CCCN1C(=O)Nc1ccc(F)cc1 (stereo not given) | 87 | 90.5% (inactive) | 87% (inactive) | 106% (inactive) | 93.6% (inactive) | 10.5% (inactive) | 83.1 | 93.6 | -4.73% (inactive) | -8.5% (inactive)
3 | COc1ccc(Cn2c(CCCO)nc3ccccc32)cc1OC | 98.5 | 97.5% (inactive) | 98.5% (inactive) | 105% (inactive) | 102% (inactive) | 14.2% (inactive) | 88 | 102 | -7.67% (inactive) | -3.17% (inactive)
4 | CCOC(=O)c1cc2n(n1)C(C(F)(F)C(F)(F)F)CC(C)N2 (stereo not given) | 92 | 93.5% (inactive) | 92% (inactive) | 105% (inactive) | 97.3% (inactive) | 4.36% (inactive) | 93 | 97.3 | -3.73% (inactive) | -0.32% (inactive)
5 | CCOC(=O)N1CCN(C(=O)c2cccn3c(=O)c4sccc4nc23)CC1 | 89.5 | 93.5% (inactive) | 89.5% (inactive) | 106% (inactive) | 90.8% (inactive) | -12.8% (inactive) | 104 | 90.8 | 3.6% (inactive) | -0.33% (inactive)
6 | Cc1cccc2cc(CN(CCCO)C(=O)Nc3ccc(Cl)cc3)c(=O)[nH]c12 | 74 | 69.5% (inactive) | 74% (inactive) | 67.9% (inactive) | 77.1% (inactive) | 5.85% (inactive) | 71.2 | 77.1 | -5.32% (inactive) | -1.43% (inactive)
7 | CCOc1cccc(/C(O)=C2/C(=O)C(=O)N(CCN3CCOCC3)C2c2cccnc2)c1 (stereo not given) | 98.5 | 99.5% (inactive) | 98.5% (inactive) | 87.3% (inactive) | 103% (inactive) | 5.18% (inactive) | 98.2 | 103 | -3.68% (inactive) | -3.17% (inactive)
8 | Cc1ccc2oc(-c3ccccc3C(=O)O)cc(=O)c2c1 | 88.5 | 84.5% (inactive) | 88.5% (inactive) | 89.3% (inactive) | 101% (inactive) | -2.34% (inactive) | 103 | 101 | -6.93% (inactive) | 6.07% (inactive)
9 | O=C(CNc1ccc(Oc2ccccc2)cc1)N1CCOCC1 | 92.5 | 95.5% (inactive) | 92.5% (inactive) | 92.1% (inactive) | 105% (inactive) | 4.96% (inactive) | 100 | 105 | -7.81% (inactive) | 6.98% (inactive)
10 | c1ccc(OCCCn2nnc(-c3cccnc3)n2)cc1 | 110 | 87.5% (inactive) | 110% (inactive) | 103% (inactive) | 108% (inactive) | 10.3% (inactive) | 97.3 | 108 | -3.68% (inactive) | -5.83% (inactive)
11 | CCOc1ccccc1C(=O)N1CCN(c2cccc(Cl)c2)CC1 | 118 | 80% (inactive) | 118% (inactive) | 23.3% (active) | 28.2% (active) | -35.7% (inactive) | 63.8 | 28.2 | -4.53% (inactive) | 1.15% (inactive)
12 | CCCC(=O)N1c2ccccc2NC2=C(C(=O)CCC2)C1c1ccc(F)cc1 (stereo not given) | 98.5 | 78% (inactive) | 98.5% (inactive) | 96.9% (inactive) | 91.6% (inactive) | -0.1% (inactive) | 91.7 | 91.6 | -0.14% (inactive) | 3.81% (inactive)
13 | O=C(NCC(c1cccnc1)N1CCOCC1)c1cccs1 (stereo not given) | 101 | 75.5% (inactive) | 101% (inactive) | 89.6% (inactive) | 92.5% (inactive) | -0.595% (inactive) | 93.1 | 92.5 | -2.24% (inactive) | 11.2% (inactive)
14 | CC(=O)C1=C(O)C(=O)N(c2ccc(C(=O)O)cc2)C1c1ccccc1 (stereo not given) | 107 | 89% (inactive) | 107% (inactive) | 117% (inactive) | 102% (inactive) | 5.88% (inactive) | 95.7 | 102 | -0.66% (inactive) | 1.8% (inactive)
15 | CC(O)c1nc2ccccc2n1C1CCCCC1 (stereo not given) | 104 | 91.5% (inactive) | 104% (inactive) | 124% (inactive) | 97.2% (inactive) | 11.3% (inactive) | 85.9 | 97.2 | -1.18% (inactive) | 3.55% (inactive)
16 | Nc1cc(-c2ccccc2)ccc1O | 100 | 70.5% (inactive) | 100% (inactive) | 86.3% (inactive) | 73% (inactive) | 12% (inactive) | 60.9 | 73 | -7.16% (inactive) | 8.33% (inactive)

Row | Structure (SMILES) | viability [1] [%] | Her2 level [2] | viability [3] | viability [4] | viability [5] | differential viability (reversal) ([6]; H69AR cells + 2 uM doxorubicin) | viability [6, 9] [%] | viability [6, 10] [%] | inhibition [7] | inhibition [8]
17 | CCOc1ccc2[nH]c(=O)c(CN(CCOC)C(=O)N3CCOCC3)cc2c1 | 97 | 90% (inactive) | 97% (inactive) | 102% (inactive) | 92.1% (inactive) | -8.59% (inactive) | 101 | 92.1 | -3.33% (inactive) | 4.59% (inactive)
18 | CC(=O)c1c(C)[nH]c(C(=O)Nc2ccc3c(c2)OCCO3)c1C | 102 | 92% (inactive) | 102% (inactive) | 86.1% (inactive) | 92.9% (inactive) | 18.1% (inactive) | 74.8 | 92.9 | -0.26% (inactive) | 2.42% (inactive)
19 | CCN(CC)C(=O)CSc1nc2ccccc2c(=O)n1CCC(=O)NCc1ccc(F)cc1 | 93 | 105% (inactive) | 93% (inactive) | 98.3% (inactive) | 92.7% (inactive) | 3.08% (inactive) | 89.6 | 92.7 | 4.34% (inactive) | 20.2% (inactive)
20 | O=C(NCC(=O)N(c1ccc2c(c1)OCCO2)C(C(=O)NC1CCCC1)c1ccco1)c1ccco1 (stereo not given) | 92 | 102% (inactive) | 92% (inactive) | 97.2% (inactive) | 92.1% (inactive) | 13.4% (inactive) | 78.7 | 92.1 | -4.53% (inactive) | -9.05% (inactive)
21 | O=C(N1CCN(Cc2ccccc2)CC1)C12CC3CC(CC(C3)C1)C2 | 83 | 98% (inactive) | 83% (inactive) | 80.4% (inactive) | 83.4% (inactive) | -5.52% (inactive) | 88.9 | 83.4 | -5.54% (inactive) | -0.67% (inactive)
22 | CCOC(=O)c1ccc(NC(=O)CCNc2c(N3CCCC3)c(=O)c2=O)cc1 | 104 | 96.5% (inactive) | 104% (inactive) | 91.6% (inactive) | 98.3% (inactive) | 0.27% (inactive) | 98 | 98.3 | -2.5% (inactive) | 0.18% (inactive)
23 | Cn1c(SCc2cccc3ccccc23)nnc1-c1ccco1 | 76 | 98.5% (inactive) | 76% (inactive) | 126% (inactive) | 92.4% (inactive) | 7.87% (inactive) | 84.5 | 92.4 | -0.93% (inactive) | -6.94% (inactive)
24 | Nc1nc2ccccc2n1C(=O)CCc1ccccc1 | 102 | 83.5% (inactive) | 102% (inactive) | 44.8% (inactive) | 48.4% (active) | -27.6% (inactive) | 76.1 | 48.4 | -2.11% (inactive) | -2.67% (inactive)
25 | COc1ccc(CCn2c(C)cc(C(=O)CSc3nnnn3C)c2C)cc1 | 99.5 | 144% (inactive) | 99.5% (inactive) | 81.7% (inactive) | 101% (inactive) | -3.11% (inactive) | 104 | 101 | -0.13% (inactive) | -1.83% (inactive)
26 | CCCn1c(-c2ccc(F)cc2)cnc1SCC(=O)O | 128 | 98.5% (inactive) | 128% (inactive) | 101% (inactive) | 84.8% (inactive) | 3.56% (inactive) | 81.2 | 84.8 | -3.33% (inactive) | 2.79% (inactive)
27 | NC1=NC(c2ccc(Cl)cc2)n2c(nc3ccccc32)N1 (stereo not given) | 96 | 86% (inactive) | 96% (inactive) | 84.9% (inactive) | 78.4% (inactive) | -10.8% (inactive) | 89.3 | 78.4 | -5.13% (inactive) | -0.73% (inactive)
28 | COc1ccc(-c2cc(C(=O)Nc3ccc(C)cc3)no2)cc1 | 121 | 114% (inactive) | 121% (inactive) | 109% (inactive) | 99.1% (inactive) | 9.35% (inactive) | 89.7 | 99.1 | -3.11% (inactive) | 41% (active)
29 | Cc1cc(C)n2nc(S(=O)(=O)N(C)Cc3ccccc3)nc2n1 | 80 | 91% (inactive) | 80% (inactive) | 122% (inactive) | 93.4% (inactive) | 4.15% (inactive) | 89.2 | 93.4 | -7.16% (inactive) | -5.67% (inactive)
30 | CCn1c(C(=O)N2CCC(C(=O)NCc3ccc4c(c3)OCO4)CC2)cc2sccc21 | 89 | 77.5% (inactive) | 89% (inactive) | 96.7% (inactive) | 89.6% (inactive) | 4.37% (inactive) | 85.3 | 89.6 | -2.93% (inactive) | 1.64% (inactive)
31 | Nc1nnc(-c2ccccc2)c(-c2ccccc2)n1 | 96.5 | 90% (inactive) | 96.5% (inactive) | 86.4% (inactive) | 99.2% (inactive) | 5.16% (inactive) | 94 | 99.2 | -4.53% (inactive) | 7.42% (inactive)
